Several values for one entry are separate records, joined by “and”; a condition that tells them apart may be missing. Equal entries are not always repeated.
Test system: Fibroblast
Experiment: Multiplex assay against human fibroblast
Type: toxicity, cell-based
Outline: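 With compound added, live cells were imaged on a CQ1 microscope at 37°C and 5% CO2; staining with Hoechst33342, BioTracker Green Microtubule Cytoskeleton Dye, MitoTracker Red and Annexin V Alexa Fluor 680 had been done at seeding. The CellPathfinder machine-learning gating scheme split cells into Hoechst high-intensity objects or normal cells, normal cells into healthy, pyknosed or fragmented nuclei, and pyknosed cells into mitotic or apoptotic. The tubulin, mitochondrial-mass and membrane-permeability phenotypes are per cents of healthy-nucleus cells.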

[1] = 12 h, 1 µM, compound concentration 1 uM
[2] = 12 h, 10 µM, compound concentration 10 uM
[3] = 24 h, 1 µM, compound concentration 1 uM
[4] = 24 h, 10 µM, compound concentration 10 uM
[5] = 48 h, 1 µM, compound concentration 1 uM
[6] = 48 h, 10 µM, compound concentration 10 uM

CC(=O)NCC(=O)N1[C@@H]2CC[C@H]1c1ccc(Nc3ncc(C(F)(F)F)c(NC4CCC4)n3)cc12 [PF-03814735]
Population Apoptotic (%) [1]: 14.81% and 22.73%
Population Fragmented Nuclei (%) [1]: 12.78% and 6.01%
Population Healthy Nuclei (%) [1]: 72.22% and 81.97%
Population Hoechst High Intensity Objects (%) [1]: 0%
Population Membrane Permeable-Phenotype (%) [1]: 4.62% and 4%
Population Mitochondria Different-Phenotype (%) [1]: 7.69% and 10.67%
Population Mitotic Cells (%) [1]: 85.19% and 77.27%
Population Normal (%) [1]: 100%
Population Pyknosed Nuclei (%) [1]: 15% and 12.02%
Population Tubulin-Different-Phenotype (%) [1]: 20% and 22.67%
Total Cell Count [1]: 180 and 183
Population Apoptotic (%) [2]: 46.51% and 79.49%
Population Fragmented Nuclei (%) [2]: 20.25% and 27.83%
Population Healthy Nuclei (%) [2]: 53.37% and 53.77%
Population Hoechst High Intensity Objects (%) [2]: 0%
Population Membrane Permeable-Phenotype (%) [2]: 25.29% and 34.21%
Population Mitochondria Different-Phenotype (%) [2]: 17.24% and 20.18%
Population Mitotic Cells (%) [2]: 53.49% and 20.51%
Population Normal (%) [2]: 100%
Population Pyknosed Nuclei (%) [2]: 26.38% and 18.4%
Population Tubulin-Different-Phenotype (%) [2]: 36.78% and 78.07%
Total Cell Count [2]: 163 and 212
Population Apoptotic (%) [3]: 18.18% and 31.25%
Population Fragmented Nuclei (%) [3]: 18.48% and 9.2%
Population Healthy Nuclei (%) [3]: 75.54% and 81.61%
Population Hoechst High Intensity Objects (%) [3]: 0%
Population Membrane Permeable-Phenotype (%) [3]: 9.35% and 5.63%
Population Mitochondria Different-Phenotype (%) [3]: 5.76% and 6.34%
Population Mitotic Cells (%) [3]: 81.82% and 68.75%
Population Normal (%) [3]: 100%
Population Pyknosed Nuclei (%) [3]: 5.98% and 9.2%
Population Tubulin-Different-Phenotype (%) [3]: 17.99% and 28.87%
Total Cell Count [3]: 184 and 174
Population Apoptotic (%) [4]: 39.13% and 90.32%
Population Fragmented Nuclei (%) [4]: 24.36% and 32.26%
Population Healthy Nuclei (%) [4]: 46.15% and 39.17%
Population Hoechst High Intensity Objects (%) [4]: 0%
Population Normal (%) [4]: 100%
Population Pyknosed Nuclei (%) [4]: 29.49% and 28.57%
Population Tubulin-Different-Phenotype (%) [4]: 31.94% and 67.06%
Total Cell Count [4]: 156 and 217
Population Fragmented Nuclei (%) [5]: 18.54% and 6.41%
Population Healthy Nuclei (%) [5]: 75.28% and 89.74%
Population Hoechst High Intensity Objects (%) [5]: 0%
Population Membrane Permeable-Phenotype (%) [5]: 1.49% and 7.14%
Population Normal (%) [5]: 100%
Population Pyknosed Nuclei (%) [5]: 6.18% and 3.85%
Population Tubulin-Different-Phenotype (%) [5]: 14.18% and 30.71%
Total Cell Count [5]: 178 and 156
Population Apoptotic (%) [6]: 36.84% and 83.78%
Population Fragmented Nuclei (%) [6]: 23.6% and 31.34%
Population Healthy Nuclei (%) [6]: 64.6% and 51.61%
Population Hoechst High Intensity Objects (%) [6]: 0%
Population Mitochondria Different-Phenotype (%) [6]: 26.92% and 25%
Population Normal (%) [6]: 100%
Population Pyknosed Nuclei (%) [6]: 11.8% and 17.05%
Total Cell Count [6]: 161 and 217

CN1CCN(c2nc3cc(C(F)(F)F)ccc3n3cccc23)CC1.O=C(O)/C=C\C(=O)O.O=C(O)/C=C\C(=O)O
Population Apoptotic (%) [1]: 50% and 26%
Population Fragmented Nuclei (%) [1]: 18% and 24%
Population Healthy Nuclei (%) [1]: 71% and 46%
Population Hoechst High Intensity Objects (%) [1]: 0% and 6%
Population Membrane Permeable-Phenotype (%) [1]: 0% and 6%
Population Mitochondria Different-Phenotype (%) [1]: 5% and 4%
Population Mitotic Cells (%) [1]: 50% and 73%
Population Normal (%) [1]: 99% and 93%
Population Tubulin-Different-Phenotype (%) [1]: 27% and 47%
Total Cell Count [1]: 146 and 107
Population Apoptotic (%) [2]: 40% and 60%
Population Fragmented Nuclei (%) [2]: 29% and 35%
Population Healthy Nuclei (%) [2]: 59% and 41%
Population Hoechst High Intensity Objects (%) [2]: 2% and 4%
Population Membrane Permeable-Phenotype (%) [2]: 0% and 4%
Population Mitochondria Different-Phenotype (%) [2]: 25% and 38%
Population Mitotic Cells (%) [2]: 59% and 40%
Population Normal (%) [2]: 97% and 95%
Population Pyknosed Nuclei (%) [2]: 10% and 22%
Population Tubulin-Different-Phenotype (%) [2]: 69% and 85%
Total Cell Count [2]: 207 and 117
Population Apoptotic (%) [3]: 66% and 40%
Population Fragmented Nuclei (%) [3]: 16% and 35%
Population Healthy Nuclei (%) [3]: 72% and 42%
Population Hoechst High Intensity Objects (%) [3]: 1% and 6%
Population Membrane Permeable-Phenotype (%) [3]: 0% and 7%
Population Mitochondria Different-Phenotype (%) [3]: 2% and 7%
Population Mitotic Cells (%) [3]: 33% and 59%
Population Normal (%) [3]: 98% and 93%
Population Pyknosed Nuclei (%) [3]: 10% and 22%
Population Tubulin-Different-Phenotype (%) [3]: 23% and 43%
Total Cell Count [3]: 142 and 104
Population Apoptotic (%) [4]: 77% and 63%
Population Fragmented Nuclei (%) [4]: 24% and 37%
Population Healthy Nuclei (%) [4]: 64% and 43%
Population Hoechst High Intensity Objects (%) [4]: 6% and 1%
Population Membrane Permeable-Phenotype (%) [4]: 0% and 6%
Population Mitochondria Different-Phenotype (%) [4]: 32%
Population Mitotic Cells (%) [4]: 22% and 36%
Population Normal (%) [4]: 93% and 98%
Population Pyknosed Nuclei (%) [4]: 10% and 19%
Population Tubulin-Different-Phenotype (%) [4]: 75% and 86%
Total Cell Count [4]: 214 and 117
Population Apoptotic (%) [5]: 44% and 42%
Population Fragmented Nuclei (%) [5]: 25% and 37%
Population Healthy Nuclei (%) [5]: 63% and 40%
Population Hoechst High Intensity Objects (%) [5]: 2% and 3%
Population Membrane Permeable-Phenotype (%) [5]: 1% and 0%
Population Mitochondria Different-Phenotype (%) [5]: 2%
Population Mitotic Cells (%) [5]: 55% and 57%
Population Normal (%) [5]: 97% and 96%
Population Pyknosed Nuclei (%) [5]: 11% and 21%
Population Tubulin-Different-Phenotype (%) [5]: 22% and 57%
Total Cell Count [5]: 162 and 102
Population Apoptotic (%) [6]: 77% and 63%
Population Fragmented Nuclei (%) [6]: 22% and 33%
Population Healthy Nuclei (%) [6]: 68% and 57%
Population Hoechst High Intensity Objects (%) [6]: 7% and 5%
Population Membrane Permeable-Phenotype (%) [6]: 0% and 1%
Population Mitochondria Different-Phenotype (%) [6]: 28% and 23%
Population Mitotic Cells (%) [6]: 22% and 36%
Population Normal (%) [6]: 92% and 94%
Population Pyknosed Nuclei (%) [6]: 9%
Population Tubulin-Different-Phenotype (%) [6]: 77% and 85%
Total Cell Count [6]: 211 and 118

Source: ChEMBL document CHEMBL5724801, “EUbOPEN Chemogenomics Library - Multiplex” (2024)
